# According to ChEMBL document CHEMBL3860041, “Synthesis, biological evaluation and molecular modeling study of some new methoxylated 2-benzylthio-quinazoline-4(3H)-ones as nonclassical antifolates” (Bioorg Med Chem Lett, 2016):
# What was measured:
# Dihydrofolate reductase = molecular target: T1, Dihydrofolate reductase (Bos taurus, UniProt P00376); assay: Inhibition of bovine liver DHFR preincubated for 2 mins followed by addition of FH2 as substrate and NADPH
# T1 sequence (P00376 whole entry): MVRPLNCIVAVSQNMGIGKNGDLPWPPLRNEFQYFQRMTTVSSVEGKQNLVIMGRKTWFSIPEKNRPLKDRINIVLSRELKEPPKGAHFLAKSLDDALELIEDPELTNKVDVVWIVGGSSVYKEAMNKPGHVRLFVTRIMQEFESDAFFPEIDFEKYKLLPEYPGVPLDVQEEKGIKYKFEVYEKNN
# [1] = Growth inhibition of human A549 cells at 10 uM after 48 hrs by SRB assay relative to control; assay type: functional; details: A549, 48 h, read-out: GI
# How it was run: (§1)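 NCI 60-cell-line panel, nine tumor subpanels; compounds tested at a single dose of 10 μM in the primary screen.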
# [2] = Growth inhibition of human NCI-322M cells at 10 uM after 48 hrs by SRB assay relative to control; assay type: functional; details: read-out: GI; how it was run: as §1
# [3] = Growth inhibition of human COLO205 cells at 10 uM after 48 hrs by SRB assay relative to control; assay type: functional; details: COLO 205, 48 h, read-out: GI; how it was run: as §1
# [4] = Growth inhibition of human HCC2998 cells at 10 uM after 48 hrs by SRB assay relative to control; assay type: functional; details: HCC 2998, 48 h, read-out: GI; how it was run: as §1
# [5] = Growth inhibition of human HT-29 cells at 10 uM after 48 hrs by SRB assay relative to control; assay type: functional; details: HT-29, 48 h, read-out: GI; how it was run: as §1
# [6] = Growth inhibition of human KM12 cells at 10 uM after 48 hrs by SRB assay relative to control; assay type: functional; details: KM12, 48 h, read-out: GI; how it was run: as §1
# [7] = Growth inhibition of human SW620 cells at 10 uM after 48 hrs by SRB assay relative to control; assay type: functional; details: SW-620, 48 h, read-out: GI
# How it was run: (§2)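 Primary screen across the full NCI 60 human tumour cell line panel, which covers nine tumour subpanels. A single dose of 10 μM was applied to each line, and growth was recorded for each cell line.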
# [8] = Growth inhibition of human SF539 cells at 10 uM after 48 hrs by SRB assay relative to control; assay type: functional; details: SF-539, 48 h, read-out: GI; how it was run: as §1
# [9] = Growth inhibition of human LOXIMVI cells at 10 uM after 48 hrs by SRB assay relative to control; assay type: functional; details: LOX IMVI, read-out: GI; how it was run: as §1
# [10] = Growth inhibition of human MALME-3M cells at 10 uM after 48 hrs by SRB assay relative to control; assay type: functional; details: read-out: GI; how it was run: as §1
# [11] = Growth inhibition of human M14 cells at 10 uM after 48 hrs by SRB assay relative to control; assay type: functional; details: M14, 48 h, read-out: GI; how it was run: as §1
# [12] = Growth inhibition of human SK-MEL-5 cells at 10 uM after 48 hrs by SRB assay relative to control; assay type: functional; details: SK-MEL-5, 48 h, read-out: GI; how it was run: as §2
# [13] = Growth inhibition of human UACC62 cells at 10 uM after 48 hrs by SRB assay relative to control; assay type: functional; details: UACC-62, 48 h, read-out: GI; how it was run: as §2
# [14] = Growth inhibition of human IGROV1 cells at 10 uM after 48 hrs by SRB assay relative to control; assay type: functional; details: IGROV-1, 48 h, read-out: GI; how it was run: as §1
# [15] = Growth inhibition of human OVCAR3 cells at 10 uM after 48 hrs by SRB assay relative to control; assay type: functional; details: OVCAR-3, 48 h, read-out: GI; how it was run: as §1
# [16] = Growth inhibition of human OVCAR4 cells at 10 uM after 48 hrs by SRB assay relative to control; assay type: functional; details: OVCAR-4, 48 h, read-out: GI; how it was run: as §1
# [17] = Growth inhibition of human NCI/ADR-RES cells at 10 uM after 48 hrs by SRB assay relative to control; assay type: functional; details: read-out: GI; how it was run: as §1
# [18] = Growth inhibition of human SKOV3 cells at 10 uM after 48 hrs by SRB assay relative to control; assay type: functional; details: SK-OV-3, 48 h, read-out: GI; how it was run: as §2
# [19] = Growth inhibition of human 786-0 cells at 10 uM after 48 hrs by SRB assay relative to control; assay type: functional; details: 786-0, 48 h, read-out: GI; how it was run: as §1
# [20] = Growth inhibition of human ACHN cells at 10 uM after 48 hrs by SRB assay relative to control; assay type: functional; details: read-out: GI; how it was run: as §1
# [21] = Growth inhibition of human Caki1 cells at 10 uM after 48 hrs by SRB assay relative to control; assay type: functional; details: CAKI-1, 48 h, read-out: GI; how it was run: as §1
# [22] = Growth inhibition of human RXF393 cells at 10 uM after 48 hrs by SRB assay relative to control; assay type: functional; details: RXF 393, 48 h, read-out: GI; how it was run: as §1
# [23] = Growth inhibition of human SN12C cells at 10 uM after 48 hrs by SRB assay relative to control; assay type: functional; details: read-out: GI; how it was run: as §2
# [24] = Growth inhibition of human UO31 cells at 10 uM after 48 hrs by SRB assay relative to control; assay type: functional; details: UO-31, 48 h, read-out: GI; how it was run: as §2
# [25] = Growth inhibition of human PC3 cells at 10 uM after 48 hrs by SRB assay relative to control; assay type: functional; details: PC-3, 48 h, read-out: GI; how it was run: as §1
# [26] = Growth inhibition of human MCF7 cells at 10 uM after 48 hrs by SRB assay relative to control; assay type: functional; details: MCF7, 48 h, read-out: GI; how it was run: as §1
# [27] = Growth inhibition of human Hs 578T cells at 10 uM after 48 hrs by SRB assay relative to control; assay type: functional; details: read-out: GI; how it was run: as §1
# [28] = Growth inhibition of human T47D cells at 10 uM after 48 hrs by SRB assay relative to control; assay type: functional; details: read-out: GI; how it was run: as §2
# Cancer cell lines [29] = assay: Potency index, ratio of 5-fluorouracil GI50 to compound GI50 for human renal cancer cells; assay type: functional
# How it was run: (§3)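 GI50 for each cell line came from NCI panel testing over a 5-log dose range, with 5-fluorouracil tested alongside as the reference drug. The index relates the 5-fluorouracil GI50 to the compound GI50 within each tumour subpanel.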
# Cancer cell lines [30] = assay: Potency index, ratio of 5-fluorouracil GI50 to compound GI50 for human ovarian cancer cells; assay type: functional; how it was run: as §3
# Melanoma cell = assay: Potency index, ratio of 5-fluorouracil GI50 to compound GI50 for human melanoma cells; assay type: functional; how it was run: as §3
# Cancer cell lines [31] = assay: Potency index, ratio of 5-fluorouracil GI50 to compound GI50 for human CNS cancer cells; assay type: functional; how it was run: as §3
# Cancer cell lines [32] = assay: Potency index, ratio of 5-fluorouracil GI50 to compound GI50 for human non-small cell lung cancer cells; assay type: functional; how it was run: as §3
# [33] = Growth inhibition of human colon cancer cells after 48 hrs by SRB assay; assay type: functional; details: Cancer cell lines
# How it was run: (§4)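 Follow-up NCI panel testing over a 5-log dose range for each cell line. GI50, TGI and LC50 were monitored, with 5-fluorouracil run as the positive control. Values are grouped by tumour subpanel.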
# [34] = Growth inhibition of human prostate cancer cells after 48 hrs by SRB assay; assay type: functional; details: Cancer cell lines; how it was run: as §4
# [35] = Growth inhibition of human breast cancer cells after 48 hrs by SRB assay; assay type: functional; details: Cancer cell lines; how it was run: as §4
SMILES,IC50 (Dihydrofolate reductase) [µM],inhibition of growth at 10 µM [1] [%],inhibition of growth at 10 µM [2] [%],inhibition of growth at 10 µM [3] [%],inhibition of growth at 10 µM [4] [%],inhibition of growth at 10 µM [5] [%],inhibition of growth at 10 µM [6] [%],inhibition of growth at 10 µM [7] [%],inhibition of growth at 10 µM [9] [%],inhibition of growth at 10 µM [10] [%],inhibition of growth at 10 µM [11] [%],inhibition of growth at 10 µM [13] [%],inhibition of growth at 10 µM [14] [%],inhibition of growth at 10 µM [15] [%],inhibition of growth at 10 µM [16] [%],inhibition of growth at 10 µM [18] [%],inhibition of growth at 10 µM [19] [%],inhibition of growth at 10 µM [20] [%],inhibition of growth at 10 µM [21] [%],inhibition of growth at 10 µM [22] [%],further results
COc1cc2nc(SCc3cc(OC)c(OC)c(OC)c3)n(-c3ccccc3OC)c(=O)c2cc1OC,0.8,12,14.9,< 10,< 10,33.4,45.9,23.6,22.7,37,23,27.5,16.9,51.8,16.9,< 10,< 10,11.5,57.1,22,inhibition of growth at 10 µM [8]: 10.1%; inhibition of growth at 10 µM [12]: < 10%; inhibition of growth at 10 µM [17]: 37.1%; inhibition of growth at 10 µM [23]: < 10%; inhibition of growth at 10 µM [24]: 63.7%; inhibition of growth at 10 µM [25]: 38.9%; inhibition of growth at 10 µM [26]: 23%; inhibition of growth at 10 µM [27]: 39.2%; inhibition of growth at 10 µM [28]: 11.4%
COc1cc2nc(SCc3cc(OC)c(OC)c(OC)c3)n(Cc3ccccc3)c(=O)c2cc1OC,2,63.2,54.6,92.6,59.2,89.4,84.6,66.6,62.3,78.1,85.2,76.6,60.8,93.8,55.8,70.2,63.3,60.8,74.3,95.5,inhibition of growth at 10 µM [23]: 58.8%; inhibition of growth at 10 µM [24]: 65.3%; inhibition of growth at 10 µM [25]: 51.2%; inhibition of growth at 10 µM [26]: 89.9%; inhibition of growth at 10 µM [27]: 73.3%; inhibition of growth at 10 µM [28]: 64.1%; RatioGI50 (Cancer cell lines [29]): 2 - 10; RatioGI50 (Cancer cell lines [30]): 2 - 10; RatioGI50 (Melanoma cell): 2 - 10; RatioGI50 (Cancer cell lines [31]): 2 - 10; RatioGI50 (Cancer cell lines [32]): 2 - 10; GI50 [33]: 2.2 µM; LC50 [33]: > 100 µM; TGI [33]: 87.8 µM; GI50 [34]: 4 µM; LC50 (concentration killing 50% of cells) [34]: > 100 µM; TGI [34]: > 100 µM; GI50 [35]: 2.5 µM; LC50 [35]: 99.3 µM; TGI [35]: 47.4 µM
COc1ccc(CSc2nc3cc(OC)c(OC)cc3c(=O)n2-c2ccc(OC)cc2OC)cc1,0.3,19.2,19.4,< 10,< 10,12,21.9,< 10,16.6,17.4,< 10,19.8,14,< 10,16.8,< 10,< 10,< 10,31.3,24.5,inhibition of growth at 10 µM [8]: < 10%; inhibition of growth at 10 µM [12]: 19.5%; inhibition of growth at 10 µM [17]: 20.5%; inhibition of growth at 10 µM [23]: < 10%; inhibition of growth at 10 µM [24]: 44.6%; inhibition of growth at 10 µM [25]: 44.4%; inhibition of growth at 10 µM [26]: 16.9%; inhibition of growth at 10 µM [27]: 13.3%; inhibition of growth at 10 µM [28]: 24.4%
COc1ccc(-n2c(SCc3cc(OC)c(OC)c(OC)c3)nc3ccc(Cl)cc3c2=O)cc1,3,20.2,< 10,< 10,< 10,17,18.7,< 10,18,< 10,< 10,33.9,16.3,< 10,28.3,< 10,< 10,16.4,33,25.9,inhibition of growth at 10 µM [8]: 12.7%; inhibition of growth at 10 µM [12]: 15.1%; inhibition of growth at 10 µM [17]: 10.7%; inhibition of growth at 10 µM [23]: 18.3%; inhibition of growth at 10 µM [24]: 52.1%; inhibition of growth at 10 µM [25]: 37.7%; inhibition of growth at 10 µM [26]: 15.6%; inhibition of growth at 10 µM [27]: 13.9%; inhibition of growth at 10 µM [28]: 23.9%
COc1cc(CSc2nc3ccc(Cl)cc3c(=O)n2-c2ccccc2)cc(OC)c1OC,0.8,26.1,14.3,15.5,20,33,50.2,20.3,20.7,23.5,< 10,35.9,27.5,22.2,18.3,< 10,10.7,21.1,26.1,31.1,inhibition of growth at 10 µM [8]: 21.1%; inhibition of growth at 10 µM [12]: 18.8%; inhibition of growth at 10 µM [17]: 24.5%; inhibition of growth at 10 µM [23]: 24%; inhibition of growth at 10 µM [24]: 52.2%; inhibition of growth at 10 µM [25]: 26.8%; inhibition of growth at 10 µM [26]: 23.1%; inhibition of growth at 10 µM [27]: < 10%; inhibition of growth at 10 µM [28]: 29.1%
